Measurements as given in the EternaBench riboswitch data.

System: MS2 coat protein
Assay: apparent Kd, MS2 coat protein; higher = weaker binding; RNA-MaP array; FMN 200 µM where present
In short: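 Green signal from SNAP-549-labelled MS2 coat protein was normalised to red-channel RNA signal and to the median Fmax of control clusters. The protein was titrated from 0.7 or 1.5 nM, doubling to 3 µM, without and then with constant ligand, over designs transcribed by stalled E. coli RNA polymerase on Illumina sequencing-chip clusters, in 100 mM Tris-HCl pH 7.5, 80 mM KCl, 4 mM MgCl2, BSA, DTT, yeast tRNA and Tween-20. The apparent Kd is the median of filtered per-cluster binding-curve fits.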

[1] = designed as: ON switch for flavin mononucleotide, no ligand
[2] = ligand present: flavin mononucleotide, designed as: ON switch for flavin mononucleotide
[3] = designed as: OFF switch for flavin mononucleotide, no ligand
[4] = ligand present: flavin mononucleotide, designed as: OFF switch for flavin mononucleotide

Sequence	apparent Kd [1] [nM]	apparent Kd [2] [nM]	apparent Kd [3] [nM]	apparent Kd [4] [nM]
UUACUCAUGUAAGGAUAUGCAGCCGUUUCGGCUGCAGAAGGUACUAUAAUACAUGAGGAUCACCCAUGUCUUUUUAAUUUGUAC	35.7	23.1	–	–
AGUCGGAGCAGAGGAUAUAUACAUGAGGAUCACCCAUGUGACUGACUACGCUAGAAAUAGCAUGUAUAGAAGGCUGCUCCGACA	–	–	388	946
CGAUAAUAUAGAGGAUAUGUUUAACAUGAGGAUCACCCAUGUGACAUGGGAUUAAUAUAUAACUUACAGAAGGCUAUACAAUCG	–	–	34.1	46.9
AGAACAUGAGGAUCACCCAUGUAAAGAUCGGUCAAUAAGGGUGAGGAUAUGCUUAAAAUAAGGUAGCAGAAGGUACUUGGUGCA	91.2	245	–	–
UUCAGCUCGUCAGGAUAUACGUCACUGCUUCGGCAGUGUGGUAAGAUCACAUGAGGAUCACCCAUGUAGAAGGGACGAGCUGAU	–	–	11.9	274
GAAGUUAGAGGAUAUACAUGAGGAUCACCCAUGUGUGUUGUGAACGAUGUACGUUUAUGUAGAAGGCUAACUUC	–	–	23.6	106
CUGAUGUUAGGAUAUCAGGCGCCCGCCACUGGCAGGGCGCAUGAGAAGGGACAUGAGGAUCACCCAUGUAGUAA	–	–	27.5	46.1
UAGCCCGGCCAGAAGGGAGCUAUACAUGAGGAUCACCCAUGUCACUGACUCAGGAUAUGGCGCGCUUGGUAUAAGUAUUCAUGG	8.36	5.46	–	–
UUUAAACAUGAGGAUCACCCAUGUCGUUCAAAUCAAGGAUAUCAAGCGUAUGCGCACGCUUGAGAAGGUGAAGCUC	47.2	135	–	–
GAGAUGUGAGGAUAUCUAGACCGCGGCAGAGCUGCGGUCCGAGAGAAGGCACAUGAGGAUCACCCAUGUGAUGA	–	–	57	207
CCAUUCAGAGGAUAUGCGCAUAGAUAAGACUUUUUUUCUUAACAUGAGGAUCACCCAUGUAGAAGGCUGUAACC	–	–	19.7	18.6
AUGAGUGUAAUGAUUGAGCCACUGCAGGAUAUCACAUGAGGAUCACCCAUGUGUCAGCCUCGGAGUGAGAAGGGCGGUUUCUUA	–	–	5.38	10.6
AGUACAUCAGGAUAUACAUGGAAGAUCAUUAUGACCCAUCUACAUGAGGAUCACCCAUGUAGAAGGGAUGUACA	–	–	24.6	16.9
UCUAGACAUGAGGAUCACCCAUGUGAGGAUAUGAUGCGAUCGUCGAAAGACGAUAGCAUCAGAAGGCACAAAUG	–	–	66.5	200
UUGUUGUAUGUAGGAUAUGCGUGUUAUUAUUAUGCAGAAGGACAUGAGGAUCACCCAUGUAUAUUAUUAUUAUAUGUUAUAUAU	–	–	25	23.9
ACGACGAAAGUCGAACGAUGUAGCAGAAGGACAUGAGGAUCACCCAUGUCAGCUGUAACAGCCAUGUAGGAUAUGCUACAUCGC	–	–	4.38	5.45
CCUCUACAUGAGGAUCACCCAUGUGAGGAUAUCAAAGCCAGAGCGGAUCUCCGGCCCAUGAGAAGGUGCAUGGA	–	–	19.8	70.8
CUGCUCCGUGUAGGAUAUCCCGGCAACCAAUCGGGAGAAGGACAUGAGGAUCACCCAUGUAUGUUAUUAUCACGUGAAGCGUCC	–	–	23.1	30.1
CAUUAAUUGAUUAUUGUAUUUAUACAGGAUAUGUAACAUGAGGAUCACCCAUGUAUACAUGGGAAACAGAAGGGUAUUUAUAGA	–	–	31.9	25.6
CUUCAACAAGGAUAUGCCAUGGAUCGACACUGUUACGCGAAACAUGAGGAUCACCCAUGUAGAAGGUGUUGAGA	–	–	78.5	96.2
GUGCGGUAGGAGAAGGACAGAGGCUUCAUUACAUACAUGAGGAUCACCCAUGUAGGAUAUCCUACCUCACGCGGCCUCCUCCUG	–	–	8.48	31.8

Sequence	apparent Kd [1] [nM]	apparent Kd [2] [nM]	apparent Kd [3] [nM]	apparent Kd [4] [nM]
GCACUGGAUGUAGGAUAUCAGGACGAUAAGUCCUGAGAAGGACAUGAGGAUCACCCAUGUACUCAAAACCAGUGCUAUAAUAUA	–	–	15.6	23.8
GGGUACAUCGGAGGAUAUCAUGUAUAUACAUGAGGAUCACCCAUGUCGAUGGAGACAUCGGAGAUUGAGAAGGCCGAUGUACCG	826	31.5	–	–
UUGGACGUCGUAGCAUAUGUAGGAUAUUCCUACAUGAGGAUCACCCAUGUUGACAUGGAAGAAGGACAGAAGGACGAUGUCCAU	146	5.47	–	–
UACGUACAGAAGUACGCCGGGUCCAGAAGGGACAUGAGGAUCACCCAUGUACCGUUGAUUGCUUGUCAGGAUAUGGACCCGGCC	–	–	7.1	27.4
CUUUCGUGAGGAUAUCAGUAGUAAAAUAAUAAAAUUACUACUGAGAAGGCACAUGAGGAUCACCCAUGUUCCUC	–	–	24.4	134
GGCUCUGCUCGAGGAUAUAGCUGCAUGUAGUGUCCUGAGGCACAUGAGGAUCACCCAUGUGUAGGCUAGAAGGCGACAGAGGCG	–	–	188	276
GGAAAUUAGCAAGGAUAUCGGCUUACUAUAACUUUAUGCCCUGGGACAUGAGGAUCACCCAUGUACGAGAAGGUGCUAACUACA	–	–	23.6	36.9
CGUAAGCAAGGAUAUACAUGAGGAUCACCCAUGUAGCUUUGCUUCGUGGGCACAACAUGUAGAAGGUGCGAAAA	–	–	15.3	13.3
GCGUUGUUGUAGAAGGUACAUGAAUACUUUUAAUACCUCAAGUAACAUGAGGAUCACCCAUGUAGUAAGGAUAUACAUGAACGC	35.4	30.2	–	–
AAUUAUUAUUGAGGAUAUCGUAUUGAAACAAUACGAGAAGGCGGAAUAAACAUGAGGAUCACCCAUGUGAGCCUGAUGCUUAUG	–	–	25	36.1
UGCUAGGAUGGGUCUAAUGGACCGCAGGAUAUGCUUGUACAUGAGGAUCACCCAUGUAACAUUGUGCAGAAGGGUGGAUCCACG	65.6	11.6	–	–
UUUCGGCUAGGAUAUCUGUGCUCGGACAUGAGGAUCACCCAUGUGCGUCAUCACGGAGCCGGAGAAGGAGCUCGUA	–	–	15.8	20
CCAGCGUAUGUGAGGAUAUGCUGGUCCUUGGAUCAGCAGAAGGCACAUGAGGAUCACCCAUGUAGAGACGUUGG	–	–	27	29.8
GAGUGACAUGAGGAUCACCCAUGUGAGGAUAUCGGCCGGACCUUGUUAGCUUCCACCGCGAGAAGGCACAUCGG	–	–	23.3	27.9
GCUGCAUAGUCAGGAUAUGCAAAGUAAUAUAUGGAAACAUAUAUUACAACAUGAGGAUCACCCAUGUAGAAGGGACUGUGCAGU	–	–	15.9	14.8
AUGUUACAUGAGGAUCACCCAUGUGAGGAUAUGUGUAUCCCUAAAAAAGUGUGGGACCAUAGAAGGCACUUGGA	–	–	62.9	98.1
ACCGCACAUGAGGAUCACCCAUGUCAGGAUAUACAAGAAAAUCAGGCUAAUGCCUGAAGUAGAAGGGACGAGGA	–	–	22.4	14.2
ACGUGUCGUGUAGGAUAUGACACAGGAAACUGGUCAGAAGGACAUGAGGAUCACCCAUGUAGAGUGUUUAAGGAUGACGUAUGC	–	–	46.9	161
GAGCGAAAGCUCAAUGUCGAUAGCAGAAGGACAUCCAACAACAUGAAAACAUGAGGAUCACCCAUGUAGGAUAUGCUAUCGACU	–	–	6.8	7.4
GAGCCUCCGUAGAAGGCCGCGGAAUCCGAACGCGGAGGAUAUACAUGAGGAUCACCCAUGUGAAAGUGGAACGAUAAAACGCUU	–	–	14.7	47.2
GAUGGAGAGCAGGAUAUCUUGGGUAAGCAUCAUAGAGAAGGGCUCACAUGAGGAUCACCCAUGUGGUCCAAGAA	–	–	14.2	56
